In article PMC11887798 (Science Advances, 2025):

Tests used:
C57BL/6 mice = test: APAP-induced ALF model validation; format: in vivo, mouse; settings: APAP 500 mg/kg i.p.
Method in brief: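 Male C57BL/6 mice were housed under SPF conditions with a 12-hour/12-hour light/dark cycle at 22°C and 45 to 60% humidity. APAP was dissolved in physiological saline by heating at 50°C and given intraperitoneally to induce acute liver failure.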

P-selectin = settings: read-out: natural PSGL-1 binding to P-selectin (Kd); ref [23]; cited from earlier work

Row | Molecule | serum ALT and AST (C57BL/6 mice; n = 6) | mortality of mice (C57BL/6 mice; within 72 hours, n = 10) | Kd (P-selectin)
1 | CC(=O)Nc1ccc(O)cc1 [APAP, acetaminophen] | rising rapidly within 12 hours and peaking at 24 hours | over 50% | 
2 | PSGL-1: natural P-selectin ligand on neutrophils (protein, UniProt Q14242 42-412, looked up) P-selectin glycoprotein …: QATEYEYLDYDFLPETEPPEMLRNSTDTTPLTGPGTPESTTVEPAARRSTGLDAGGAVTELTTELANMGNLSTDSAAMEIQTTQPAATEAQTTQPVPTEAQTTPLAATEAQTTRLTATEAQTTPLAATEAQTTPPAATEAQTTQPTGLEAQTTAPAAMEAQTTAPAAMEAQTTPPAAMEAQTTQTTAMEAQTTAPEATEAQTTQPTATEAQTTPLAAMEALSTEPSATEALSMEPTTKRGLFIPFSVSSVTHKGIPMAASNLSVNYPVGAPDHISVKQCLLAILILALVATIFFVCTVVLAVRLSRKGHMYPVRNYSPTEMVCISSLLPDGGEGPSATANGGLSKAKSPGLTPEPREDREGDDLTLHSFLP |  |  | 320 nM
